Reference: ChEMBL document CHEMBL1155250, “Novel 1-aminoethyl-3-arylsulfonyl-1H-pyrrolo[2,3-b]pyridines are potent 5-HT(6) agonists” (Bioorg Med Chem, 2009)
Active and inactive are the calls of the source. The calls are words filed in the database; no cut-off is given here.

Assays:
[1] = molecular target: T1, 5-hydroxytryptamine receptor 6 (Homo sapiens, UniProt P50406); assay: Agonist activity at human cloned 5HT6 receptor expressed in HeLa cells assessed as induction of adenylyl cyclase activity by RIA; assay type: functional, cell-based
T1 sequence (P50406 whole entry): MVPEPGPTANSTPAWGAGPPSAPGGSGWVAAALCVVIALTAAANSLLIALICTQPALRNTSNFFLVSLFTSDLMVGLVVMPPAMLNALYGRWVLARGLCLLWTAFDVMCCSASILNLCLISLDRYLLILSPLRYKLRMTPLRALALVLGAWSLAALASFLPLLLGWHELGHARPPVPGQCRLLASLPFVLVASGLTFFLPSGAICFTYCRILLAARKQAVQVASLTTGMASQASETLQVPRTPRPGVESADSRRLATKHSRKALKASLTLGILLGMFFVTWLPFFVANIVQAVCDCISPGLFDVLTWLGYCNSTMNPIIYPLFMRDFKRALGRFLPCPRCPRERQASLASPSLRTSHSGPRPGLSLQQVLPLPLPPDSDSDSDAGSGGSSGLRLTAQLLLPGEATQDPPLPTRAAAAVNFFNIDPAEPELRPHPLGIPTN
Summary of the method: (§1)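 Transfected HeLa cells expressing human 5-HT6 were washed with Krebs buffer and preincubated 5 min at 37 °C in Krebs with 500 µM IBMX. They were then stimulated 10 min at 37 °C with compound over 0.1–10000 nM. Agonist potency came from concentration–response curves, and percent efficacy was taken relative to a serotonin maximal response.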

[2] = molecular target: T1, 5-hydroxytryptamine receptor 6; assay: Displacement of [3H]LSD from human cloned 5HT6 receptor expressed in HeLa cells; assay type: cell-based
Summary of the method: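 Radioligand binding used human 5-HT6 receptor stably expressed in HeLa cells with [3H]LSD as the radioligand. Affinity is reported as Ki.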

[3] = molecular target: T1, 5-hydroxytryptamine receptor 6; assay: Agonist activity at human cloned 5HT6 receptor expressed in HeLa cells assessed as induction of adenylyl cyclase activity by RIA relative to serotonin; assay type: functional, cell-based; summary of the method: as §1
[4] = molecular target: T1, 5-hydroxytryptamine receptor 6; assay: Antagonist activity at human cloned 5HT6 receptor expressed in HeLa cells assessed as inhibition of adenylyl cyclase activity by RIA; assay type: functional, cell-based
[5] = molecular target: T1, 5-hydroxytryptamine receptor 6; assay: Antagonist activity at human cloned 5HT6 receptor expressed in HeLa cells assessed as inhibition of adenylyl cyclase activity by RIA relative to serotonin; assay type: functional, cell-based
Homo sapiens [6] = species on record: Homo sapiens; assay: Selectivity ratio of IC50 for human cloned dopamine D4 receptor to human cloned 5HT6 receptor
[7] = molecular target: 5-hydroxytryptamine receptor 1B (Homo sapiens) (UniProt P28222); assay: Displacement of [3H]5-HT from human cloned 5HT1B receptor expressed in CHO cells at 1 uM; assay type: cell-based
Chain of 5-hydroxytryptamine receptor 1B (Homo sapiens) (P28222 whole entry): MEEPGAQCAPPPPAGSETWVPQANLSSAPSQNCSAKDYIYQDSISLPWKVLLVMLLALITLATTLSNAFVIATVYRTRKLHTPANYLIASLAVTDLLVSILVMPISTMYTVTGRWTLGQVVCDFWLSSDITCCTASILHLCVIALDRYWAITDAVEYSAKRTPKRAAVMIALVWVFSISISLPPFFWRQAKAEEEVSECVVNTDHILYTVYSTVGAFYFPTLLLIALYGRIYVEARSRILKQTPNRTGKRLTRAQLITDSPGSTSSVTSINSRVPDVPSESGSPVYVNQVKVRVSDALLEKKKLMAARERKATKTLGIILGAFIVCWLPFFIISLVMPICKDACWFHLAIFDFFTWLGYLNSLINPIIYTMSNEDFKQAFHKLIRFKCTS
Summary of the method: (§2)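 Human 5-HT1B, 5-HT1D and 5-HT1F receptors were stably expressed in CHO cells and labelled with [3H]-5-HT. Results are given as percent inhibition at a single 1 µM concentration.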

[8] = molecular target: 5-hydroxytryptamine receptor 1D (Homo sapiens) (UniProt P28221); assay: Displacement of [3H]5-HT from human cloned 5HT1D receptor expressed in CHO cells at 1 uM; assay type: cell-based; summary of the method: as §2
Chain of 5-hydroxytryptamine receptor 1D (Homo sapiens) (P28221 whole entry): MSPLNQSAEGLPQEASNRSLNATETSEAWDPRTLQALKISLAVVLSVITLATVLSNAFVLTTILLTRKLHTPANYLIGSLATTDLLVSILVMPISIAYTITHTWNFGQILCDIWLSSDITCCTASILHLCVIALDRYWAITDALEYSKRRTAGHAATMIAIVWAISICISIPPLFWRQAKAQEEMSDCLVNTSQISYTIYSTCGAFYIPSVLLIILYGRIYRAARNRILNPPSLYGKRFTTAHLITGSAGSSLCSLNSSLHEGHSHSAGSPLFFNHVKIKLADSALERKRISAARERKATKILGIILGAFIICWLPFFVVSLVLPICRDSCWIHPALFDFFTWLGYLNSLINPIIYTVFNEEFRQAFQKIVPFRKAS

D(3) dopamine receptor = D(3) dopamine receptor (Homo sapiens, UniProt P35462); assay: Displacement of [3H]spiperone from human cloned dopamine D3 receptor expressed in CHO-K1 cells; assay type: cell-based
Chain of D(3) dopamine receptor (P35462 whole entry): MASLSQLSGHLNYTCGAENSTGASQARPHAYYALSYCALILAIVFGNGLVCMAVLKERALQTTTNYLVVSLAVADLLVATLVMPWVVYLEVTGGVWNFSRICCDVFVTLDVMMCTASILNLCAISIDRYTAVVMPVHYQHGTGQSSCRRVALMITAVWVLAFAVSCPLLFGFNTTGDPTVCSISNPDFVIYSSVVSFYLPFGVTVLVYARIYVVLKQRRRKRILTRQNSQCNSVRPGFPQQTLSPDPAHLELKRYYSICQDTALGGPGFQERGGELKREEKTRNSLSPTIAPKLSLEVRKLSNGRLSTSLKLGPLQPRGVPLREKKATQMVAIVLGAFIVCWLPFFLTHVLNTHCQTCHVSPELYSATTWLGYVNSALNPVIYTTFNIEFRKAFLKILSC
Summary of the method: (§3)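 Binding selectivity used stably expressed human receptors, 5-HT in CHO cells and dopamine in CHO-K1. Radioligands: [125I]DOI for 5-HT2A (agonist radioligand), [3H]-5-HT for 5-HT2C, [3H]LSD for 5-HT7, [3H]spiperone for D2, D3 and D4. Values are IC50 in nM.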

D(2) dopamine receptor = D(2) dopamine receptor (Homo sapiens, UniProt P14416); assay: Displacement of [3H]spiperone from human cloned dopamine D2 receptor expressed in CHO-K1 cells; assay type: cell-based; summary of the method: as §3
Chain of D(2) dopamine receptor (P14416 whole entry): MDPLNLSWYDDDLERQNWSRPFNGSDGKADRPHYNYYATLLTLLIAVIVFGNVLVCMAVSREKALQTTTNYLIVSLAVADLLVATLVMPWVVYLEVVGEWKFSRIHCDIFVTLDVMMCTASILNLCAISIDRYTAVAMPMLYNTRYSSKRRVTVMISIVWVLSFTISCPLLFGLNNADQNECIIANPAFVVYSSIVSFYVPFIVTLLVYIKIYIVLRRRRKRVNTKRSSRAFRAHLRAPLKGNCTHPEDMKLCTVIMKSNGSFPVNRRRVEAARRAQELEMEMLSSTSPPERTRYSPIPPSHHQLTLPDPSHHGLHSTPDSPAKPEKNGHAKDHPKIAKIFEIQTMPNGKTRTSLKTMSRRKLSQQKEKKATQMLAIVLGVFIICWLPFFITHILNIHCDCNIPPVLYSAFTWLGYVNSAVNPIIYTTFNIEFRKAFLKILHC

D(4) dopamine receptor = molecular target: T2, D(4) dopamine receptor (Homo sapiens, UniProt P21917); assay: Displacement of [3H]spiperone from human cloned dopamine D4 receptor expressed in CHO-K1 cells; assay type: cell-based; summary of the method: as §3
T2 sequence (P21917 whole entry): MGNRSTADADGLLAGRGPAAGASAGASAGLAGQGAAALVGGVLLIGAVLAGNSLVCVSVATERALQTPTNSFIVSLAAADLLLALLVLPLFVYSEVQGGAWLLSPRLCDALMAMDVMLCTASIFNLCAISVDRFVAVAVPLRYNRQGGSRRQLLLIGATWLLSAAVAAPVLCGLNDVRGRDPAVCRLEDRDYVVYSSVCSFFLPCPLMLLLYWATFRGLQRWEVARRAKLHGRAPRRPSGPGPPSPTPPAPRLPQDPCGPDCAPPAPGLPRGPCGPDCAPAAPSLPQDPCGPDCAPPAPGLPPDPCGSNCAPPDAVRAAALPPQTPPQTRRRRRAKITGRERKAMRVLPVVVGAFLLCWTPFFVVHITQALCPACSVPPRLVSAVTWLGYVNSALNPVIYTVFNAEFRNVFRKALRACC

[9] = molecular target: 5-hydroxytryptamine receptor 2A (Homo sapiens, UniProt P28223); assay: Displacement of [125I]DOI from human cloned 5HT2A receptor expressed in CHO cells; assay type: cell-based; summary of the method: as §3
Chain of 5-hydroxytryptamine receptor 2A (P28223 whole entry): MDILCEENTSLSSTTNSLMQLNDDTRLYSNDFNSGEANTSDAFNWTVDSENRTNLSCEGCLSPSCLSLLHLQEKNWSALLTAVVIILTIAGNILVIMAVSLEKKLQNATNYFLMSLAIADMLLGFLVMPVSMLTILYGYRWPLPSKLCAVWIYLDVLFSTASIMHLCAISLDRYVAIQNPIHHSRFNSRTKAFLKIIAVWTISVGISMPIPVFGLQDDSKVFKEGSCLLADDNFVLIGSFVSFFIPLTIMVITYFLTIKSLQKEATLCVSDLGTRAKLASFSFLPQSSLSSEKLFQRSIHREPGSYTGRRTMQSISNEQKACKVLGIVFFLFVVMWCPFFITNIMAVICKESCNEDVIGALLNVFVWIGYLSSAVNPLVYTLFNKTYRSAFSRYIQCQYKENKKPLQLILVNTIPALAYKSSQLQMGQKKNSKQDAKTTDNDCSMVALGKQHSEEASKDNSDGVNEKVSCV

Homo sapiens [10] = species on record: Homo sapiens; assay: Selectivity ratio of IC50 for human cloned 5HT2C receptor to human cloned 5HT6 receptor
[11] = molecular target: 5-hydroxytryptamine receptor 7 (Homo sapiens, UniProt P34969); assay: Displacement of [3H]LSD from human cloned 5HT7 receptor expressed in CHO cells; assay type: cell-based; summary of the method: as §3
Chain of 5-hydroxytryptamine receptor 7 (P34969 whole entry): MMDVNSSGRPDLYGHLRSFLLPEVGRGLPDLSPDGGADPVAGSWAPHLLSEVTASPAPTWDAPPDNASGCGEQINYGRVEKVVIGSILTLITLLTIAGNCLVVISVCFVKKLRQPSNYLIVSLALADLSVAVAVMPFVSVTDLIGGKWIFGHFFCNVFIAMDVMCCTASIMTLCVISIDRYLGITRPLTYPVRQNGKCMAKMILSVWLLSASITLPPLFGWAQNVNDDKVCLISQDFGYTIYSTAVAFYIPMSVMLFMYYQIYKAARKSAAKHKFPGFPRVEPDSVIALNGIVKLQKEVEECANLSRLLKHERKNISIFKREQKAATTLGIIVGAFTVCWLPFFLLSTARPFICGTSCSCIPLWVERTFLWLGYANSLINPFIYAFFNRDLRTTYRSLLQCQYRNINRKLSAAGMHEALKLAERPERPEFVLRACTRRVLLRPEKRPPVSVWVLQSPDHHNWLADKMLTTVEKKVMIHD

Homo sapiens [12] = species on record: Homo sapiens; assay: Selectivity ratio of IC50 for human cloned 5HT1F receptor to human cloned 5HT6 receptor
Homo sapiens [13] = species on record: Homo sapiens; assay: Selectivity ratio of IC50 for human cloned 5HT7 receptor to human cloned 5HT6 receptor
Homo sapiens [14] = species on record: Homo sapiens; assay: Selectivity ratio of IC50 for human cloned dopamine D2 receptor to human cloned 5HT6 receptor
[15] = molecular target: T3, 5-hydroxytryptamine receptor 2C (Homo sapiens, UniProt P28335); assay: Displacement of [3H]5-HT from human cloned 5HT2C receptor expressed in CHO cells; assay type: cell-based; summary of the method: as §3
T3 sequence (P28335 whole entry): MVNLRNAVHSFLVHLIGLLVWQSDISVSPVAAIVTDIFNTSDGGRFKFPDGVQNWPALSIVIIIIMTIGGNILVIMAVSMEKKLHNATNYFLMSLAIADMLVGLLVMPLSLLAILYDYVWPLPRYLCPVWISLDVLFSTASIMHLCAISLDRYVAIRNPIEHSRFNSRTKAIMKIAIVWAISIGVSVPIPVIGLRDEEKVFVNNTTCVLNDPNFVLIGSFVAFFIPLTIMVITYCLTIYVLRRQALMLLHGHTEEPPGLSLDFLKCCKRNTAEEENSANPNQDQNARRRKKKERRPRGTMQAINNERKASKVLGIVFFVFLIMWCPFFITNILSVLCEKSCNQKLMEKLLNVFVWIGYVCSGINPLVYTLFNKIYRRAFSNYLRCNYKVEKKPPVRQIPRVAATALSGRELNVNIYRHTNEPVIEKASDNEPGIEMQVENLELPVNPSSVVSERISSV

[16] = molecular target: T4, 5-hydroxytryptamine receptor 1F (Homo sapiens) (UniProt P30939); assay: Displacement of [3H]5-HT from human cloned 5HT1F receptor expressed in CHO cells at 1 uM; assay type: cell-based; summary of the method: as §2
T4 sequence (whole entry): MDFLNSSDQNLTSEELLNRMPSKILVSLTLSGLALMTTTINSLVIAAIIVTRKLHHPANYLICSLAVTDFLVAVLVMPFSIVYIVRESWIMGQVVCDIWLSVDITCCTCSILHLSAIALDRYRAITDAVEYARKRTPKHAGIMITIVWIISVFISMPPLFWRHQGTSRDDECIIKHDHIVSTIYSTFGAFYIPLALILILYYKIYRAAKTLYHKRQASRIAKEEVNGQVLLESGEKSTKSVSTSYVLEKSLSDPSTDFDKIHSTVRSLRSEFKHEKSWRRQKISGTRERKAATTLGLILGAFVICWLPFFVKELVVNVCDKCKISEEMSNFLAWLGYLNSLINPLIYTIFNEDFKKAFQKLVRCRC

Homo sapiens [17] = species on record: Homo sapiens; assay: Selectivity ratio of IC50 for human cloned 5HT1B receptor to human cloned 5HT6 receptor
Homo sapiens [18] = species on record: Homo sapiens; assay: Selectivity ratio of IC50 for human cloned 5HT1D receptor to human cloned 5HT6 receptor
Homo sapiens [19] = species on record: Homo sapiens; assay: Selectivity ratio of IC50 for human cloned dopamine D3 receptor to human cloned 5HT6 receptor
Homo sapiens [20] = species on record: Homo sapiens; assay: Selectivity ratio of IC50 for human cloned 5HT2A receptor to human cloned 5HT6 receptor
Rattus norvegicus [21] = assay: Increase in extracellular GABA level in Sprague-Dawley rat frontal cortex at 30 mg/kg, sc; assay type: functional, organism-based; design: dose 30 mg/kg
Summary of the method: (§4)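 Rats received a single acute subcutaneous dose of 30 mg/kg. Extracellular GABA and glutamate in frontal cortex were followed over time from about −100 to 350 min around dosing and compared with vehicle-treated animals, with significance set at P < 0.05.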

Rattus norvegicus [22] = assay: Inhibition of schedule-induced polydipsia in po dosed Sprague-Dawley rat assessed as reduction of adjunctive drinking behavior; assay type: functional
Summary of the method: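 In the schedule-induced polydipsia model, rats were dosed orally at 30, 56 and 100 mg/kg against a vehicle group. Adjunctive drinking was measured, an ED50 was derived, and comparison with vehicle used P < 0.05.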

Rattus norvegicus [23] = assay: Increase in extracellular glutamate level in Sprague-Dawley rat frontal cortex at 30 mg/kg, sc; assay type: functional, organism-based; design: dose 30 mg/kg; summary of the method: as §4

Row | Compound | EC50 [1] [nM] | Ki [2] [nM] | Emax [3] [%] | IC50 (D(3) dopamine receptor) [nM] | IC50 (D(2) dopamine receptor) [nM] | IC50 (D(4) dopamine receptor) [nM] | IC50 [9] [nM] | IC50 [11] [nM] | IC50 [15] [nM] | further results
1 | NCCn1cc(S(=O)(=O)c2cccc(C(F)(F)F)c2)c2cccnc21 | 110 | 2.1 | 83 | – | – | – | – | – | – | –
2 | CNCCn1cc(S(=O)(=O)c2c(Cl)nc3sccn23)c2cccnc21 | – | 0.9 | – | – | – | – | – | – | – | IC50 [4]: 5.4 nM; Imax [5]: 89%
3 | NCCn1cc(S(=O)(=O)c2ccccc2)c2cccnc21 | 27 | 5.5 | 100 | > 5000 | > 5000 | > 5000 | > 5000 | > 5000 | > 5000 | Ratio IC50 (Homo sapiens [6]): > 50; inhibition [7]: 11%; inhibition [8]: 16%; Ratio IC50 (Homo sapiens [10]): > 50; Ratio IC50 (Homo sapiens [12]): > 50; Ratio IC50 (Homo sapiens [13]): > 50; Ratio IC50 (Homo sapiens [14]): > 50; inhibition [16]: 14%; Ratio IC50 (Homo sapiens [17]): > 50; Ratio IC50 (Homo sapiens [18]): > 50; Ratio IC50 (Homo sapiens [19]): > 50; Ratio IC50 (Homo sapiens [20]): > 50
4 | CNCCn1cc(S(=O)(=O)c2cccc(F)c2)c2cccnc21 | – | – | – | – | – | – | – | – | – | IC50 [4]: 6.2 nM; Imax [5]: 93%
5 | CN(C)CCn1cc(S(=O)(=O)c2cccc(F)c2)c2cccnc21 | – | – | 100 | > 5000 | > 5000 | > 5000 | 351 | 4760 | 644 | inhibition [7]: 30%; Activity (Rattus norvegicus [21]): Active; inhibition [8]: 16%; ED50 (Rattus norvegicus [22]): 89.5 mg/kg; inhibition [16]: 22%; Activity (Rattus norvegicus [23]): inactive
6 | NCCn1cc(S(=O)(=O)c2ccccc2)c2ccccc21 | 178 | – | 67 | – | – | – | – | – | – | –
7 | CN(C)CCn1cc(S(=O)(=O)c2c(Cl)nc3sccn23)c2cccnc21 | 120 | 0.9 | 71 | – | – | – | – | – | – | –
8 | NCCn1cc(S(=O)(=O)c2ccc(F)cc2)c2cccnc21 | 166 | – | 100 | – | – | – | – | – | – | –
9 | NCCn1cc(S(=O)(=O)c2cccc(Cl)c2)c2cccnc21 | 18 | 2 | 94 | > 5000 | > 5000 | > 5000 | 11 | 1360 | 44 | –

Now from value to compound, other results behind:

Row | EC50 [1] [nM] | Ki [2] [nM] | Emax [3] [%] | IC50 (D(3) dopamine receptor) [nM] | IC50 (D(2) dopamine receptor) [nM] | IC50 (D(4) dopamine receptor) [nM] | IC50 [9] [nM] | IC50 [11] [nM] | IC50 [15] [nM] | Compound | further results
10 | 32 | 3.3 | 93 | – | – | – | – | – | – | CN(C)CCn1cc(S(=O)(=O)c2ccc(Cl)s2)c2cccnc21 | –
11 | 30 | 45 | 84 | – | – | – | – | – | – | CN(C)CCn1cc(S(=O)(=O)c2ccc(F)cc2)c2cccnc21 | –
12 | – | 11.7 | – | – | – | – | – | – | – | CN(C)CCn1cc(S(=O)(=O)c2cc(Cl)ccc2Cl)c2cccnc21 | IC50 [4]: 15 nM; Imax [5]: 97%
13 | 51 | – | 63 | 1560 | > 5000 | > 5000 | 938 | 511 | 1140 | CN(C)CCn1cc(S(=O)(=O)c2cccc3ccccc23)c2cccnc21 | Ratio IC50 (Homo sapiens [6]): > 50; inhibition [7]: 40%; inhibition [8]: 0%; Ratio IC50 (Homo sapiens [10]): > 50; Ratio IC50 (Homo sapiens [12]): > 50; Ratio IC50 (Homo sapiens [13]): > 50; Ratio IC50 (Homo sapiens [14]): > 50; inhibition [16]: 10%; Ratio IC50 (Homo sapiens [17]): > 50; Ratio IC50 (Homo sapiens [18]): > 50; Ratio IC50 (Homo sapiens [19]): > 50; Ratio IC50 (Homo sapiens [20]): > 50
